{"source": "ChEMBL document CHEMBL4041530", "about": "“Development of spiroguanidine-derived α7 neuronal nicotinic receptor partial agonists” (Bioorg Med Chem Lett, 2017)", "data": [{"organism": "Homo sapiens", "assay": "Selectivity ratio of IC50 for 5-HT3A receptor (unknown origin) to EC50 for alpha7 nAChR (unknown origin) expressed in HEK293 cells", "assay_type": "cell-based", "details": "not given", "how_it_was_run": "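Selectivity ratio calculated as 5-HT3A IC50 (FLIPR Ca2+ antagonist assay) divided by α7 EC50 (FLIPR Ca2+ agonist assay).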", "values": [{"smiles": "Clc1ccc(NC2=NCC3(CN4CCC3CC4)N2)nc1", "note": "(racemic)", "Ratio IC50/EC50": 0.72}, {"smiles": "CN1C(Nc2nc3ccc(Cl)nc3s2)=NCC12CN1CCC2CC1", "note": "(racemic)", "Ratio IC50/EC50": 24}, {"smiles": "COc1ccc2sc(NC3=NCC4(CN5CCC4CC5)N3)nc2c1", "note": "(racemic)", "Ratio IC50/EC50": 0.068}, {"smiles": "Cc1ccc2nc(NC3=NCC4(CN5CCC4CC5)N3)oc2c1", "note": "(racemic)", "Ratio IC50/EC50": "210 to 250"}, {"smiles": "COc1ccc2nc(NC3=NCC4(CN5CCC4CC5)N3)sc2c1", "note": "(racemic)", "Ratio IC50/EC50": 36}, {"smiles": "Clc1cnc(NC2=NCC3(CN4CCC3CC4)N2)cn1", "note": "(racemic)", "Ratio IC50/EC50": 5.7}, {"smiles": "c1ccc2c(NC3=NCC4(CN5CCC4CC5)N3)ncnc2c1", "note": "(racemic)", "Ratio IC50/EC50": 27}, {"smiles": "c1ccc2oc(NC3=NCC4(CN5CCC4CC5)N3)nc2c1", "note": "(racemic)", "Ratio IC50/EC50": 0.49}, {"smiles": "Clc1ccc2nc(NC3=NCC4(CN5CCC4CC5)N3)sc2c1", "note": "(racemic)", "Ratio IC50/EC50": 120}]}, {"system": "Rattus norvegicus", "assay": "In vivo agonist activity at alpha7 nAChR in Wistar rat assessed as induction of c-fos gene expression in medial prefrontal cortex at 10 mg/kg, sc after 2 hrs by qPCR method relative to control", "assay_type": "functional", "details": "not given", "how_it_was_run": "(§1)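 Rats dosed sc at 0.3–10 mg/kg, or with vehicle at 2 mL/kg sc. Medial prefrontal cortex was assayed for c-fos and Arc expression, normalized to vehicle, with β2-microglobulin as the endogenous control. Data are mean ± SEM, N = 8. Dunnett's multiple comparison test against vehicle gave adjusted p values.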", "values": [{"smiles": "O=C(Oc1ccc(Br)cc1)N1CCN2CCC1CC2", "note": "[SSR180711]", "fold change (FC)": 2.4}]}, {"system": "Rattus norvegicus", "assay": "Effect on beta2-microglobulin gene expression in Wistar rat medial prefrontal cortex at 10 mg/kg, sc after 2 hrs by qPCR method", "assay_type": "ADME, organism-based", "details": "in vivo", "how_it_was_run": "as §1", "values": [{"smiles": "O=C(Oc1ccc(Br)cc1)N1CCN2CCC1CC2", "note": "[SSR180711]", "Activity": "Non-Toxic"}]}, {"system": "Rattus norvegicus", "assay": "In vivo agonist activity at alpha7 nAChR in Wistar rat assessed as induction of Arc gene expression in medial prefrontal cortex at 10 mg/kg, sc after 2 hrs by qPCR method relative to control", "assay_type": "functional", "details": "not given", "how_it_was_run": "as §1", "values": [{"smiles": "O=C(Oc1ccc(Br)cc1)N1CCN2CCC1CC2", "note": "[SSR180711]", "fold change (FC)": 3.9}]}, {"molecular_target": "T1, 5-hydroxytryptamine receptor 3A (Homo sapiens, UniProt P46098)", "T1 sequence (P46098 whole entry)": "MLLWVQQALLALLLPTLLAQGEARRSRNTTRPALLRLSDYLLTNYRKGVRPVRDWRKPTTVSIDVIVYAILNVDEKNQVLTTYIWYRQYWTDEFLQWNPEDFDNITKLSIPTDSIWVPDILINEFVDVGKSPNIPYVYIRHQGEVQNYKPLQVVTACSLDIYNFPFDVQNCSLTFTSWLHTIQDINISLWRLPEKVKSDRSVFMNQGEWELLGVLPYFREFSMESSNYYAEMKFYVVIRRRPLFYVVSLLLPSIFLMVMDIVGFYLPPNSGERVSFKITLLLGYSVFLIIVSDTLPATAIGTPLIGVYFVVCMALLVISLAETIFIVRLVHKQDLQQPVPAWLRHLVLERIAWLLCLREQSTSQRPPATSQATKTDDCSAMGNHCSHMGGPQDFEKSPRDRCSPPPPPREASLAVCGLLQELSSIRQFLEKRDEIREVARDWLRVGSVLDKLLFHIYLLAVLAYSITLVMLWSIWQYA", "assay": "Antagonist activity at 5-HT3A receptor (unknown origin) assessed as decrease in calcium influx by Fluo-4-AM dye based FLIPR assay", "details": "not given", "how_it_was_run": "(§2)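 Ca2+-based fluorescence imaging plate reader screen, run as two assays: α7 nAChR agonism and 5-HT3A receptor antagonism. Number of determinations recorded per value.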", "units": {"IC50": "µM"}, "values": [{"smiles": "Clc1ccc(NC2=NCC3(CN4CCC3CC4)N2)nc1", "note": "(racemic)", "IC50": 0.86}, {"smiles": "CN1C(Nc2nc3ccc(Cl)nc3s2)=NCC12CN1CCC2CC1", "note": "(racemic)", "IC50": 13}, {"smiles": "COc1ccc2sc(NC3=NCC4(CN5CCC4CC5)N3)nc2c1", "note": "(racemic)", "IC50": 0.051}, {"smiles": "Cc1ccc2nc(NC3=NCC4(CN5CCC4CC5)N3)oc2c1", "note": "(racemic)", "IC50": 7.4}, {"smiles": "COc1ccc2nc(NC3=NCC4(CN5CCC4CC5)N3)sc2c1", "note": "(racemic)", "IC50": 32}, {"smiles": "Clc1cnc(NC2=NCC3(CN4CCC3CC4)N2)cn1", "note": "(racemic)", "IC50": 5.6}, {"smiles": "c1ccc2c(NC3=NCC4(CN5CCC4CC5)N3)ncnc2c1", "note": "(racemic)", "IC50": 14.5}, {"smiles": "c1ccc2oc(NC3=NCC4(CN5CCC4CC5)N3)nc2c1", "note": "(racemic)", "IC50": 0.026}, {"smiles": "Clc1ccc2nc(NC3=NCC4(CN5CCC4CC5)N3)sc2c1", "note": "(racemic)", "IC50": 18}]}, {"molecular_target": "Neuronal acetylcholine receptor subunit alpha-7 (Homo sapiens, UniProt P36544)", "sequence (P36544 whole entry)": "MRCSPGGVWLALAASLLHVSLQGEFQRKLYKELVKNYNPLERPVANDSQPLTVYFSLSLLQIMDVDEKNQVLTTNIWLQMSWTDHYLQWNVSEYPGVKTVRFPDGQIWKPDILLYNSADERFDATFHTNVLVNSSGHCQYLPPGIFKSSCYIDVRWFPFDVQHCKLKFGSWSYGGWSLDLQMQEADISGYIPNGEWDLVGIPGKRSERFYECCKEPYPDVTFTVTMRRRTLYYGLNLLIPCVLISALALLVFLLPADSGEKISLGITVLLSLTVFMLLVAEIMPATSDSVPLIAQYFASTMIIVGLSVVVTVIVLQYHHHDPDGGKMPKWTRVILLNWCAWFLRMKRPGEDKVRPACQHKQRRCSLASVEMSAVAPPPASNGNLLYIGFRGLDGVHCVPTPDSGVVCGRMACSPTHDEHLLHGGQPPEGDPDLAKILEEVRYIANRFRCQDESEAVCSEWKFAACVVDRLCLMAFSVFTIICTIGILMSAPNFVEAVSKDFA", "assay": "Agonist activity at alpha7 nAChR (unknown origin) expressed in HEK293 cells assessed as increase in calcium influx by Fluo-4-AM dye based FLIPR assay", "assay_type": "cell-based", "details": "not given", "how_it_was_run": "as §2", "units": {"EC50": "µM"}, "values": [{"smiles": "Clc1ccc(NC2=NCC3(CN4CCC3CC4)N2)nc1", "note": "(racemic)", "EC50": 1.2}, {"smiles": "CN1C(Nc2nc3ccc(Cl)nc3s2)=NCC12CN1CCC2CC1", "note": "(racemic)", "EC50": 0.55}, {"smiles": "COc1ccc2sc(NC3=NCC4(CN5CCC4CC5)N3)nc2c1", "note": "(racemic)", "EC50": 0.75}, {"smiles": "Cc1ccc2nc(NC3=NCC4(CN5CCC4CC5)N3)oc2c1", "note": "(racemic)", "EC50": 0.035}, {"smiles": "COc1ccc2nc(NC3=NCC4(CN5CCC4CC5)N3)sc2c1", "note": "(racemic)", "EC50": 0.88}, {"smiles": "Clc1cnc(NC2=NCC3(CN4CCC3CC4)N2)cn1", "note": "(racemic)", "EC50": 0.99}, {"smiles": "c1ccc2c(NC3=NCC4(CN5CCC4CC5)N3)ncnc2c1", "note": "(racemic)", "EC50": 0.53}, {"smiles": "c1ccc2oc(NC3=NCC4(CN5CCC4CC5)N3)nc2c1", "note": "(racemic)", "EC50": 0.053}, {"smiles": "Clc1ccc2nc(NC3=NCC4(CN5CCC4CC5)N3)sc2c1", "note": "(racemic)", "EC50": 0.15}]}, {"molecular_target": "Neuronal acetylcholine receptor subunit alpha-7 (Rattus norvegicus, UniProt Q05941)", "sequence (Q05941 whole entry)": "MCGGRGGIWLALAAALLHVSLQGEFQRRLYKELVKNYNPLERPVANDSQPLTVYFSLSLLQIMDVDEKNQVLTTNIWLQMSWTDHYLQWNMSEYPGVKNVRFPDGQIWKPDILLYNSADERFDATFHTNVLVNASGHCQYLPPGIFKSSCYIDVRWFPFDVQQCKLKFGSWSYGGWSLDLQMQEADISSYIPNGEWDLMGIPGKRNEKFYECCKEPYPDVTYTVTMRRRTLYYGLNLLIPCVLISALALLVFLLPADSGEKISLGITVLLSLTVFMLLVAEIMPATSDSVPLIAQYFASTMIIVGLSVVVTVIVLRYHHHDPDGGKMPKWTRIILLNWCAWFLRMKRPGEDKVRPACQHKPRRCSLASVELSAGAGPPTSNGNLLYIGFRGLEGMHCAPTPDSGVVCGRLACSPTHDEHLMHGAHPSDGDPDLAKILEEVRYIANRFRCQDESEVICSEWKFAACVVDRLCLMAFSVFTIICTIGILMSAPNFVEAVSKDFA", "assay": "Agonist activity at rat alpha7 nAChR expressed in HEK293 cells co-expressing human RIC-3 assessed as area under current curve at holding potential of -90 mV by whole-cell voltage clamp electrophysiology method", "assay_type": "cell-based", "details": "not given", "how_it_was_run": "(§3)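 Concentration-response patch-clamp electrophysiology in HEK-293 cells expressing rat α7 nAChR. EC50 is taken from response area. Efficacy is given as Ymax from both area and peak response.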", "units": {"EC50": "µM"}, "values": [{"smiles": "Cc1ccc2nc(NC3=NCC4(CN5CCC4CC5)N3)oc2c1", "note": "(racemic)", "EC50": 0.5}, {"smiles": "Clc1ccc2nc(NC3=NCC4(CN5CCC4CC5)N3)sc2c1", "note": "(racemic)", "EC50": 1.2}]}, {"molecular_target": "Neuronal acetylcholine receptor subunit alpha-7 (Rattus norvegicus) (UniProt Q05941)", "sequence (Q05941 whole entry)": "as above", "assay": "Agonist activity at rat alpha7 nAChR expressed in HEK293 cells co-expressing human RIC-3 assessed as maximum peak current at 10 uM at holding potential of -90 mV by whole-cell voltage clamp electrophysiology method relative to acetylcholine", "assay_type": "cell-based", "details": "not given", "how_it_was_run": "as §3", "units": {"Emax": "%"}, "values": [{"smiles": "Cc1ccc2nc(NC3=NCC4(CN5CCC4CC5)N3)oc2c1", "note": "(racemic)", "Emax": 16}, {"smiles": "Clc1ccc2nc(NC3=NCC4(CN5CCC4CC5)N3)sc2c1", "note": "(racemic)", "Emax": 5}]}, {"molecular_target": "Neuronal acetylcholine receptor subunit alpha-7 (Rattus norvegicus) (UniProt Q05941)", "assay": "Agonist activity at rat alpha7 nAChR expressed in HEK293 cells co-expressing human RIC-3 assessed as area under current curve at 10 uM at holding potential of -90 mV by whole-cell voltage clamp electrophysiology method relative to acetylcholine", "assay_type": "cell-based", "details": "not given", "how_it_was_run": "as §3", "units": {"Emax": "%"}, "values": [{"smiles": "Cc1ccc2nc(NC3=NCC4(CN5CCC4CC5)N3)oc2c1", "note": "(racemic)", "Emax": 58}, {"smiles": "Clc1ccc2nc(NC3=NCC4(CN5CCC4CC5)N3)sc2c1", "note": "(racemic)", "Emax": 33}]}]}
